A selection: hits, their analogues and other compounds. The true share with any hit is near 1.5%.
GSIS activator: GLuc luminescence reporter in INS-1E cells, primary screen for activators of glucose-dependent secretion of insulin | INS-1E GLuc reporter insulin secretion, 2-3 h | activation, % at 16.6 µM | actives 0.61% (n = 370,000);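 active = lowest replicate activation of at least 40%, so every replicate reaches that level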;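 note: 0% = median of neutral control wells and 100% = median of IBMX positive control wells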
SIRT5 block: inhibitors of human sirtuin-5 desuccinylase. Purified SirT5, succinyl-peptide AMC, trypsin-coupled fluorescence. inhibition, % at 15 µM. Q9NXA8. actives 1.1% (n = 330,000); in the data active = inhibition above about 15%
Target sequence (Q9NXA8 whole entry, looked up): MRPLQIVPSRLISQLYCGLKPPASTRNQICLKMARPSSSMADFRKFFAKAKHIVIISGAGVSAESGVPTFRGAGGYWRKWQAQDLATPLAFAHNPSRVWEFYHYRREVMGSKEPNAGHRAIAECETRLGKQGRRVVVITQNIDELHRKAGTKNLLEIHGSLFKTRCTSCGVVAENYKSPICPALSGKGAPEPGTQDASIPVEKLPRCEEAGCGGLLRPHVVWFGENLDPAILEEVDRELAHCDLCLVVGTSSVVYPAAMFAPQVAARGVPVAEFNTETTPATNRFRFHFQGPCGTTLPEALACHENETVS
ERp5 block: inhibitors of human ERp5; actives 0.05% (n = 350,000); Q15084; ERp5 insulin aggregation, absorbance 650 nm, 90 min; inhibition, % at 9.99 µM;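 active = mean replicate inhibition above about 25%, with every replicate also reaching it, limit read from the data, passing the limit was not always enough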
S100A4 MyoIIA: S100A4-myosin IIA interaction inhibition; P26447; S100A4/TAMRA-MyoIIA peptide fluorescence polarization; inhibition, % at 10.7 µM; actives 0.14% (n = 360,000);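 active = mean inhibition of at least 70% across replicates, with every replicate also reaching that level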
Target sequence (P26447 whole entry, looked up): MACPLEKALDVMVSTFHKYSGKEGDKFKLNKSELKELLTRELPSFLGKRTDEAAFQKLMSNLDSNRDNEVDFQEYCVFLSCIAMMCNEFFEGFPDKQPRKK
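Compound dosing: one dose per compound; test system: human S100A4 monomer with TAMRA-labelled myosin IIA peptide; probe or stimulus: TAMRA-labelled myosin IIA heavy-chain peptide probe, 5 nM; medium: HEPES buffer with Ca2+, pH 7.2; schedule: 5 min incubation before reading; benchmarks: neutral control DMSO, positive control TFP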
PDI inh: inhibitors of human protein disulfide isomerase. PDI insulin aggregation turbidity, A650, 90 min. inhibition, % at 10 µM. actives 0.052% (n = 350,000);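 active = mean inhibition across replicates of 30% or more, whatever share of single replicates reach that level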
* marks the source's active call; other numbers are inactive results; / = no result given.

SMILES	GSIS activator	SIRT5 block	ERp5 block	S100A4 MyoIIA	PDI inh
CC1N(C)c2cc(NC(=O)c3ccco3)c(P(=O)(Nc3ccc([N+](=O)[O-])cc3)N3CCOCC3)cc2C1(C)C (stereo not drawn)	-10	-1	1	-67	3
CS(=O)(=O)N(Cc1ccco1)Cc1ccccc1Cl	18	0	2	-3	5
COc1ccc(-c2ccncc2)cc1OC	107*	-2	7	0	4
O=C(O)c1ccccc1-c1ccc(C=c2sc3nc4cc(Br)cnc4n3c2=O)o1	14	30*	2	-1	-4
C[C@@H]1CCCCO[C@@H](CN(C)C)[C@@H](C)CN([C@H](C)CO)C(=O)c2cc(NC(=O)CCCN(C)C)ccc2O1	46	/	/	/	/
CCCNC(=O)N1CC2(CCN(CC3CCCCC3)CC2)c2c([nH]c3cc(OC)ccc23)[C@H]1CO	-2	/	1	2	/
COc1ccc(CNC(=O)/C=C/[C@H]2O[C@@H](n3cnc4c(NC(=O)c5ccccc5)ncnc43)[C@H](O)[C@@H]2O)cc1	13	-4	-5	3	/
CCN(CC)CCOC(=O)c1ccc(N/C=C(/C#N)c2nc(-c3ccc(OC)c(OC)c3)cs2)cc1	56*	0	-7	-11	0
Cc1cc(=O)[nH]c(SCC(=O)c2ccccc2)c1C#N	43*	/	/	/	12
O=C(NCc1ccc(F)cc1)[C@H]1[C@H](CO)[C@H]2Cn3c(cccc3=O)[C@H]2N1Cc1ccccn1	4	3	1	7	/
CCCCC[C@@H](C)N1C[C@@H](COCc2ccccc2)Oc2cc(N3CCC[C@H]3CO)ccc2S1(=O)=O	-6	1	8	3	/
Cc1ccc(S(=O)(=O)c2ncccc2[N+](=O)[O-])cc1	65*	2	-1	-4	0
C[C@H](NC(=O)C[C@@H]1CC[C@H](NC(=O)C2CCOCC2)[C@@H](CO)O1)c1ccccc1	-1	4	3	111*	/
O=C(NCc1ccccn1)[C@@H]1[C@@H](CO)[C@@H]2Cn3c(cccc3=O)[C@@H]2N1CCc1ccccc1	8	16*	0	-6	/
Cc1ccc(NC(=O)c2oc3ccc(S(=O)(=O)N4CCOCC4)cc3c2C)cc1C	79*	/	/	/	2
Cc1c(Cl)ccc(S(=O)(=O)N2CCN=C2c2ccccc2)c1Cl	6	/	/	/	-4
C[C@@H]1CN([C@@H](C)CO)C(=O)CCCn2cc(nn2)CO[C@@H]1CN(C)C(=O)Nc1cccc(F)c1	3	/	/	/	/
O=C(Nc1cccc(S(=O)(=O)N2CCOCC2)c1)C1CC1	2	23*	/	-6	3
Cc1cn(CC(=O)NCc2ccccc2)c(=O)[nH]c1=O	15	20*	1	-1	6
COc1ccccc1C(=O)N1C[C@@H]2[C@H](c3ccccc31)[C@H](CO)N2CC1CCCC1	-14	-4	0	-25	/
O=C(c1ccccc1)N1C[C@H]2[C@@H](c3ccccc31)[C@H](CO)N2C(=O)Nc1ccccc1Cl	-7	12	-1	-4	/
CCCCC(=O)Nc1ccc(C(=O)NNC(=O)c2ccc(C)c(Br)c2)cc1	64*	/	/	/	2
CC(=O)c1cccc(CN2CCN(CC=C(C)C)C(CCO)C2)c1 (stereo not drawn)	-4	17*	0	5	0
COc1ccc(S(=O)(=O)Nc2ccc3c(c2)C(=O)N([C@H](C)CO)C[C@@H](C)[C@H](CN(C)CC2CC2)O3)cc1	-4	0	0	-3	/
COC(=O)C1=C(C)NC(=O)NC1c1c(O)ccc2ccccc12 (stereo not drawn)	5	-2	3	1	4
SMILES	GSIS activator	SIRT5 block	ERp5 block	S100A4 MyoIIA	PDI inh
O=C(Nc1ccc2c(c1)OCO2)N[C@H]1CC[C@@H](CCNC(=O)C2CC2)O[C@H]1CO	4	-1	7	3	/
COc1ccc(NC(=O)Nc2ccc3c(c2)C(=O)N([C@H](C)CO)C[C@H](C)[C@@H](CN(C)S(=O)(=O)c2ccccc2)OCCCC[C@H](C)O3)cc1	6	16*	0	-8	/
O=[N+]([O-])c1cccc(-c2nnc3ccc4ccccc4n23)c1	55*	/	/	/	-5
COc1ccc(S(=O)(=O)N(C)C[C@H]2Oc3ccc(NC(=O)c4ccncc4)cc3C(=O)N([C@H](C)CO)C[C@H]2C)cc1	4	-1	-2	6	/
Cc1ccc(-c2cnc3c(c2)C(=O)N([C@H](C)CO)C[C@@H](C)[C@H](CN(C)C(=O)CN(C)C)O3)cc1	6	-1	2	-1	/
CN(C)C(=O)C[C@@H]1C[C@H]2c3cc(NC(=O)Nc4ccc(C(F)(F)F)cc4)ccc3O[C@H]2[C@@H](CO)O1	-5	-5	-8	-1	/
O=C(Nc1cc(F)ccc1F)N1C[C@@H]2[C@H](c3ccccc31)[C@@H](CO)N2Cc1cccnc1	17	0	2	2	/
COc1ccc(S(=O)(=O)Nc2ccc3c(c2)CC(=O)N([C@H](C)CO)C[C@@H](C)[C@@H](CN(C)CC2CCCCC2)O3)cc1	9	7	2	31	/
COc1ccc(CN2C[C@H](O)COC[C@@H]3O[C@H](CC(=O)N(C)C)CC[C@H]32)cc1	64	2	-4	-1	/
O=C(C[C@H]1CC[C@@H]2[C@H](COC[C@@H](O)CN2C(=O)Nc2ccc(C(F)(F)F)cc2)O1)NCC1CC1	-14	1	-3	-8	/
C[C@@H]1CN([C@@H](C)CO)C(=O)c2cc(NC(=O)NC3CCCCC3)ccc2O[C@@H]1CN(C)S(=O)(=O)c1cn(C)cn1	23	-1	0	-7	/
C[C@H]1CN([C@@H](C)CO)C(=O)c2cccc(N(C)C)c2O[C@H]1CN(C)S(=O)(=O)c1ccc(F)cc1	10	1	8	-1	/
COc1cc2c(cc1OC)-c1cc(Nc3ccc(N(C)C)cc3)nc(=O)n1CC2	79*	2	3	4	-5
Cc1ccc2nc(-c3ccccc3)c(Cc3cccc(Cl)c3)n2c1	/	22*	1	-8	/
C/C=C/Cn1c(N2CCCCCC2)nc2c1c(=O)[nH]c(=O)n2C	62*	/	/	/	-16
COc1ccc(S(=O)(=O)N(C)C[C@@H]2OCCCC[C@@H](C)Oc3ccc(NS(=O)(=O)c4ccc(F)cc4)cc3C(=O)N([C@H](C)CO)C[C@H]2C)cc1	-12	18*	-3	-36	/
